Calls of active or inactive are those of the source. The calls are words filed in the database; no cut-off is given here.
Experiments:
[1] = test system: Enterococcus faecium; assay: Antibacterial activity against vancomycin-resistant VanA phenotype of Enterococcus faecium ATCC 51559 assessed as leakage of intracellular potassium ion at 10 uM measured for 10 mins by PBFI-AM dye-based spectrofluorometric analysis; type: functional, organism-based
In short: (§1)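 Mid-log (6 h) cells washed twice and resuspended in 10 mM HEPES pH 7.2 with 0.5% glucose. Signal stabilized 60 s at RT, then 1 μM PBFI-AM added and a 2 min baseline recorded before compound.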

[2] = test system: Enterococcus faecium; assay: Antibacterial activity against vancomycin-sensitive Enterococcus faecium ATCC 19634 assessed as growth inhibition by broth microdilution method; type: functional
In short: (§2)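 Broth microdilution per CLSI; compounds serially diluted in autoclaved water. Bacteria grown 6 h in suitable media, diluted to 10⁵ CFU/mL; compound added to bacterial suspension, incubated at 37 °C, OD600 read. Triplicate wells, experiment done at least twice; mean OD versus concentration sigmoidally fitted, MIC taken where OD equals no-bacteria control.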

[3] = test system: Staphylococcus aureus; assay: Bactericidal activity against methicillin-resistant Staphylococcus aureus ATCC 33591 infected in 90% human whole blood at 3.6 uM after 3 hrs; type: functional, organism-based
In short: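 MRSA (30 μL of 10^6 CFU/mL in 0.9% saline) mixed with compound at 3.6 μM and 270 μL fresh human whole blood. Incubated 3 h at 37 °C.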

[4] = test system: Enterococcus faecium; assay: Antibacterial activity against vancomycin-resistant VanA phenotype of Enterococcus faecium ATCC 51559 assessed as growth inhibition by broth microdilution method; type: functional
In short: (§3)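 Broth microdilution per CLSI; compounds serially diluted in sterile water, added to bacteria at 10^5 CFU/mL (diluted from 6 h cultures). Incubated at 37 °C, OD600 read. Triplicate wells, experiment done at least twice. Mean OD plotted against concentration and fitted sigmoidally; MIC taken where OD matches the no-bacteria control.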

[5] = test system: Staphylococcus aureus; assay: Bactericidal activity against methicillin-resistant Staphylococcus aureus ATCC 33591 assessed as log10 reduction of bacterial count at 6 times MIC measured over 24 hrs; type: functional
In short: (§4)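 MRSA in yeast-dextrose broth, starting inoculum 1.6 × 10^8 CFU/mL. […] Samples taken at 0, 1, 2, 3, 6 and 24 h, diluted 10-fold serially in saline and plated on yeast-dextrose agar. Colonies counted after 24 h at 37 °C; log10 CFU/mL reported.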

[6] = test system: Staphylococcus aureus; assay: Antibacterial activity against methicillin-resistant Staphylococcus aureus ATCC 33591 assessed as leakage of intracellular potassium ion at 10 uM measured for 10 mins by PBFI-AM dye-based spectrofluorometric analysis relative to control; type: functional; in short: as §1
[7] = test system: Staphylococcus aureus; assay: Antibacterial activity against methicillin-resistant Staphylococcus aureus ATCC 33591 infected in CD-1 mouse neutropenic thigh infection model assessed as reduction of bacterial burden in thigh at 12 mg/kg, iv bid administered as 12 hrs interval measured after 24 hrs; type: functional, organism-based; set-up: dose 12 mg/kg
In short: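 Neutropenic mouse thigh model: about 50 μL MRSA inoculum injected into the thigh. About 1 h later, iv treatment twice at 12 h intervals with saline, vancomycin or compound at 12 mg/kg. At 24 h, thigh homogenate dilutions plated and incubated overnight at 37 °C; titer expressed as log10 CFU/g thigh.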

[8] = test system: Enterococcus faecium; assay: Antibacterial activity against vancomycin-resistant VanA phenotype of Enterococcus faecium ATCC 51559 assessed as induction of membrane depolarization measured at < 3 mins by DiSC3(5) dye-based spectrofluorometric analysis; type: functional, organism-based
In short: (§5)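 Membrane potential assay with DiSC3(5): dye added to cells until maximal uptake, seen as a fluorescence minimum (about 10 min). Compounds then added and depolarization followed as the fluorescence increase over a further 10 min.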

[9] = test system: Staphylococcus aureus; assay: Antibacterial activity against methicillin-sensitive Staphylococcus aureus MTCC 737 assessed as growth inhibition by broth microdilution method; type: functional; in short: as §2
[10] = test system: Enterococcus faecium; assay: Antibacterial activity against vancomycin-resistant VanA phenotype of Enterococcus faecium ATCC 51559 assessed as induction of cytoplasmic membrane permeabilization at 10 uM measured for 10 mins by propidium iodide uptake assay; type: functional, organism-based
In short: (§6)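 Mid-log (6 h) cells harvested at 4 °C, washed and resuspended in PBS pH 7.2. Compound added to cells with 10 μM propidium iodide. Fluorescence (ex 535/em 617 nm) monitored 10 min at RT; the rise in PI fluorescence taken as inner membrane permeabilization.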

[11] = test system: Staphylococcus aureus; assay: Bactericidal activity against methicillin-resistant Staphylococcus aureus ATCC 33591 assessed as log10 reduction of bacterial count at MIC measured over 24 hrs; type: functional; in short: as §4
[12] = test system: Staphylococcus aureus; assay: Antibacterial activity against methicillin-resistant Staphylococcus aureus ATCC 33591 assessed as induction of cytoplasmic membrane permeabilization measured within 5 mins by propidium iodide uptake assay; type: functional, organism-based; in short: as §6
[13] = test system: Staphylococcus aureus; assay: Antibacterial activity against methicillin-resistant Staphylococcus aureus ATCC 33591 assessed as growth inhibition by broth microdilution method; type: functional; in short: as §3
[14] = test system: HeLa; assay: Cytotoxicity against human HeLa cells assessed as cell survival up to 100 uM after 24 hrs by MTT assay; type: cell-based
In short: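 HeLa cells grown in DMEM with 10% FBS to 70–80% confluency, then exposed to serially diluted compounds for 24 h at 37 °C, 5% CO2. MTT (5 mg/mL solution) added for 3 h, formazan dissolved in DMSO, A570 read. Survival calculated relative to untreated and 10% Triton X-100 controls.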

[15] = test system: Staphylococcus aureus; assay: Antibacterial activity against methicillin-resistant Staphylococcus aureus ATCC 33591 assessed as growth inhibition measured after 52 serial passages; type: functional, organism-based
In short: (§7)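 Serial passage: the MIC assay is run against MRSA, then cells from the one-half-MIC well of the previous assay are harvested and inoculated into fresh yeast-dextrose broth for the next MIC assay after 24 h incubation. Repeated for […] passages; MIC plotted against passage number and fold increase in MIC determined.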

[16] = test system: Staphylococcus aureus; assay: Antibacterial activity against methicillin-resistant Staphylococcus aureus ATCC 33591 assessed as induction of membrane depolarization measured at < 3 mins by DiSC3(5) dye-based spectrofluorometric analysis; type: functional, organism-based; in short: as §5
[17] = Hemolytic activity in human RBC up to 1000 uM after 1 hr; type: ADME, cell-based; details: erythrocyte
In short: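 Centrifuged, supernatant A540 read. Controls: no compound and 1 vol % Triton X-100 (100% lysis); % hemolysis = (A − A0)/(Atotal − A0) × 100.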

[18] = test system: Staphylococcus aureus; assay: Antibacterial activity against vancomycin-intermediate-resistant Staphylococcus aureus assessed as growth inhibition by broth microdilution method; type: functional; in short: as §3
[19] = Hemolytic activity in human RBC up to 100 uM after 1 hr; type: ADME, cell-based; details: erythrocyte
In short: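 Incubated 1 h at 37 °C, then centrifuged and supernatant A540 read. % hemolysis calculated against no-compound wells and 1 vol% Triton X-100 wells taken as 100% lysis.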

[20] = test system: Enterococcus faecium; assay: Potency index, ratio of dalbavancin MIC90 to compound MIC for vancomycin-resistant VanA phenotype of Enterococcus faecium ATCC 51559; type: functional
[21] = test system: Enterococcus faecium; assay: Antibacterial activity against vancomycin-resistant VanA phenotype of Enterococcus faecium ATCC 51559 assessed as induction of membrane depolarization at 10 uM measured for 10 mins by DiSC3(5) dye-based spectrofluorometric analysis; type: functional, organism-based; in short: as §5
[22] = test system: Staphylococcus aureus; assay: Antibacterial activity against methicillin-resistant Staphylococcus aureus ATCC 33591 assessed as induction of membrane depolarization at 10 uM measured for 10 mins by DiSC3(5) dye-based spectrofluorometric analysis; type: functional, organism-based; in short: as §5
[23] = test system: Staphylococcus aureus; assay: Bacteriostatic activity against methicillin-resistant Staphylococcus aureus ATCC 33591 measured over 24 hrs; type: functional, organism-based; in short: as §4
[24] = test system: Staphylococcus aureus; assay: Ratio of MIC for methicillin-resistant Staphylococcus aureus ATCC 33591 measured after 52 serial passages to MIC for methicillin-resistant Staphylococcus aureus ATCC 33591; type: functional; in short: as §7
[25] = test system: Staphylococcus aureus; assay: Antibacterial activity against methicillin-resistant Staphylococcus aureus ATCC 33591 assessed as growth inhibition measured after 20 serial passages; type: functional, organism-based; in short: as §7
[26] = test system: Staphylococcus aureus; assay: Antibacterial activity against methicillin-resistant Staphylococcus aureus ATCC 33591 assessed as induction of cytoplasmic membrane permeabilization at 10 uM measured for 10 mins by propidium iodide uptake assay; type: functional, organism-based; in short: as §6

Compound	Activity [1]	MIC [2] [µM]	Activity [3]	MIC [4] [µM]	log10cfu [5]	Activity [6]	Activity [7]	Activity [8]	MIC [9] [µM]	Activity [10]	log10cfu [11]	Activity [12]	MIC [13] [µM]	Activity [14]	Activity [15]	Activity [16]	MIC [18] [µM]	further results
CCCCCCCC[N+](C)(C)CCCNC(=O)[C@H]1NC(=O)[C@H]2NC(=O)[C@H](NC(=O)[C@@H]3NC(=O)[C@H](CC(N)=O)NC(=O)[C@H](NC(=O)[C@@H](CC(C)C)NC)[C@H](O)c4ccc(c(Cl)c4)Oc4cc3cc(c4O[C@@H]3O[C@H](CO)[C@@H](O)[C@H](O)[C@H]3O[C@H]3C[C@](C)(N)[C@H](O)[C@H](C)O3)Oc3ccc(cc3Cl)[C@H]2O)c2ccc(O)c(c2)-c2c(O)cc(O)cc21.O=C([O-])C(F)(F)F	Active	0.15	Active	12.5	3	43%	Active	Dose-dependent effect	0.31	Active	8	Dose-dependent effect	0.31	Non-toxic	Active	Dose-dependent effect	0.4	Activity [17]: Non-toxic
CCCCCCCCCCCCCC[N+](C)(C)CCCNC(=O)[C@H]1NC(=O)[C@H]2NC(=O)[C@H](NC(=O)[C@@H]3NC(=O)[C@H](CC(N)=O)NC(=O)[C@H](NC(=O)[C@@H](CC(C)C)NC)[C@H](O)c4ccc(c(Cl)c4)Oc4cc3cc(c4O[C@@H]3O[C@H](CO)[C@@H](O)[C@H](O)[C@H]3O[C@H]3C[C@](C)(N)[C@H](O)[C@H](C)O3)Oc3ccc(cc3Cl)[C@H]2O)c2ccc(O)c(c2)-c2c(O)cc(O)cc21.O=C([O-])C(F)(F)F	Active	0.12	Active	0.7	>5	Active		Dose-dependent effect	1.25	Active	>5	Dose-dependent effect	0.65	Non-toxic	Active	Dose-dependent effect	0.36	Activity [19]: Non-toxic; Ratio [20]: 25
CN[C@H](CC(C)C)C(=O)N[C@H]1C(=O)N[C@@H](CC(N)=O)C(=O)N[C@H]2C(=O)N[C@H]3C(=O)N[C@H](C(=O)N[C@H](C(=O)O)c4cc(O)cc(O)c4-c4cc3ccc4O)[C@H](O)c3ccc(c(Cl)c3)Oc3cc2cc(c3O[C@@H]2O[C@H](CO)[C@@H](O)[C@H](O)[C@H]2O[C@H]2C[C@](C)(N)[C@H](O)[C@H](C)O2)Oc2ccc(cc2Cl)[C@H]1O [VANCOMYCIN]		0.6	Active	750		100%	Active		0.63	inactive			0.63				13	Activity [21]: inactive; Activity [22]: inactive; Activity [23]: Dose-dependent effect; Ratio [24]: >20; Activity [25]: Active; Activity [26]: inactive
